Laboratory results as given in ChEMBL document CHEMBL2203144, “Synthesis and evaluation of antimicrobial activity of 4H-pyrimido[2,1-b]benzothiazole, pyrazole and benzylidene derivatives of curcumin” (Eur J Med Chem, 2012).
Activity calls are given as the source filed them. No cut-off for these calls is given here.

Tests used:
[1] = tested on: Aspergillus fumigatus; assay: Antifungal activity against Aspergillus fumigatus after 72 hrs by agar disk diffusion method; format: functional
Procedure, shortened: (§1)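 Sterile filter-paper discs dipped in the acetone dilutions of compound (20–0.315 µM/mL), then dried to remove acetone. Sabouraud dextrose agar plates spread with 1 mL fungal culture. Discs placed aseptically; one drug-free disc served as growth control; fluconazole reference. Plates incubated upright 72 h at 28 °C. Zone of inhibition measured in mm with a scale.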

[2] = tested on: Aspergillus flavus; assay: Antifungal activity against Aspergillus flavus after 72 hrs by agar disk diffusion method; format: functional; procedure, shortened: as §1
[3] = tested on: Escherichia coli; assay: Antibacterial activity against Escherichia coli ATCC 35218 after 24 hrs by broth microdilution method; format: functional
Procedure, shortened: (§2)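 Microwell broth dilution in brain heart infusion broth (nutrient broth adjusted to pH 7.0). Inoculum from 16 h cultures, adjusted to 0.5 McFarland (1.5 × 10⁸ CFU/mL). 10 µL compound (serial dilutions 20 down to 0.625 or 0.312 µM/mL) plus 10 µL culture added to 150 µL broth. Incubated 24 h at 37 °C. MIC95 is the lowest concentration with no turbidity. Ciprofloxacin reference; inoculum and broth controls.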

[4] = tested on: Aspergillus niger; assay: Antifungal activity against Aspergillus niger after 72 hrs by agar disk diffusion method; format: functional; procedure, shortened: as §1
[5] = tested on: Staphylococcus aureus; assay: Antibacterial activity against Staphylococcus aureus ATCC 11632 after 24 hrs by broth microdilution method; format: functional; procedure, shortened: as §2
[6] = tested on: Bacillus cereus; assay: Antibacterial activity against Bacillus cereus MTCC 7350 after 24 hrs by broth microdilution method; format: functional; procedure, shortened: as §2
[7] = tested on: Providencia rettgeri; assay: Antibacterial activity against Providencia rettgeri DRDE after 24 hrs by broth microdilution method; format: functional; procedure, shortened: as §2
[8] = tested on: Aspergillus niger; assay: Antifungal activity against Aspergillus niger after 72 hrs by broth dilution method; format: functional
Procedure, shortened: (§3)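 Compounds and fluconazole reference were dissolved in acetone at 120 µM/mL and serially diluted to 20–0.315 µM/mL. 10 µL compound plus 10 µL fungal culture broth added to 150 µL Sabouraud dextrose medium per well. Optical density recorded, then incubated 72 h at 28 °C. MIC95 taken from absence of turbidity. Acetone-at-same-dilution solvent control.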

[9] = tested on: Aspergillus flavus; assay: Antifungal activity against Aspergillus flavus after 72 hrs by broth dilution method; format: functional; procedure, shortened: as §3
[10] = Cytotoxicity against human L123 cells after 48 hrs by MTT assay; format: cell-based
Procedure, shortened: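 MTT assay. 2×10³ cells per well in MEM + 10% FBS, attached 24 h, then treated at 5, 10, 20, 50 and 100 µM/mL for 48 h; controls received medium with 0.2% DMSO. Duplicate treatments. Cells PBS-washed, given MTT (stock 1 mg/mL) for 4 h at 37 °C. Formazan dissolved in DMSO, read at 590 nm. IC50 is the concentration reducing viability by 50%.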

[11] = tested on: Salmonella typhi; assay: Antibacterial activity against Salmonella typhi ATCC 15499 after 24 hrs by broth microdilution method; format: functional
Procedure, shortened: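 Broth microdilution in brain heart infusion broth in microwells. Inoculum was prepared from 16 h cultures adjusted to the 0.5 McFarland standard (1.5 × 10⁸ CFU/mL). Compounds were serially diluted from 20 down to 0.625 µM/mL and added to the broth, followed by the bacterial culture. Plates were incubated 24 h at 37 °C, with optical density read. MIC95 was the lowest concentration giving no turbidity. Inoculum and broth controls were included.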

[12] = tested on: Pseudomonas aeruginosa; assay: Antibacterial activity against Pseudomonas aeruginosa ATCC 23564 after 24 hrs by broth microdilution method; format: functional; procedure, shortened: as §2
[13] = tested on: Aspergillus fumigatus; assay: Antifungal activity against Aspergillus fumigatus after 72 hrs by broth dilution method; format: functional; procedure, shortened: as §3
[14] = Salmonella enterica subsp. enterica serovar Typhi

SMILES	inhibition zone (IZ) [1]	inhibition zone (IZ) [2]	MIC95 [3]	inhibition zone (IZ) [4]	MIC95 [5]	MIC95 [6]	MIC95 [7]	MIC95 [8]	MIC95 [9]	IC50 [10]	MIC95 [11, 14]	MIC95 [12]	MIC95 [13]	MIC95 [11]
COc1cc(/C=C/C(=O)C2=C(/C=C/c3ccc(O)c(OC)c3)N=C3Sc4ccccc4N3C2c2ccccc2O)ccc1O (configuration not stated)	inactive	inactive	inactive	inactive	20 uM/ml	5 uM/ml	inactive	inactive	inactive	50 uM/ml	inactive	20 uM/ml	inactive	
COc1cc(/C=C/C(=O)C(=Cc2ccc(N(C)C)cc2)C(=O)/C=C/c2ccc(O)c(OC)c2)ccc1O	20 mm	inactive	inactive	15 mm	5 uM/ml	0.625 uM/ml	inactive	5 uM/ml	inactive	> 100 uM/ml		1.25 uM/ml	1.25 uM/ml	2.5 uM/ml
COc1cc(/C=C/C(=O)C2=C(/C=C/c3ccc(O)c(OC)c3)N=C3Sc4ccccc4N3C2c2ccccc2)ccc1O (configuration not stated)	inactive	inactive	inactive	inactive	20 uM/ml	5 uM/ml	20 uM/ml	inactive	inactive	> 100 uM/ml		10 uM/ml	inactive	20 uM/ml
COc1cc(/C=C/C(=O)C2=C(/C=C/c3ccc(O)c(OC)c3)N=C3Sc4ccccc4N3C2c2ccc(Cl)cc2)ccc1O (configuration not stated)	inactive	inactive	10 uM/ml	inactive	inactive	5 uM/ml	inactive	inactive	inactive	> 100 uM/ml	inactive	20 uM/ml	inactive	
